Legend:
[1] = target: T1, C-C chemokine receptor type 2 (Homo sapiens, UniProt P41597); assay: Displacement of [125]MCP1 from CCR2 in human PBMCs at 10 uM
Summary of the method: (§1)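 Human PBMCs were incubated with 0.3 nM [125I]MCP-1 at 23 °C. Percent inhibition of binding was measured at one fixed inhibitor concentration, n = 1.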
Target sequence in this assay (P41597 whole entry, looked up): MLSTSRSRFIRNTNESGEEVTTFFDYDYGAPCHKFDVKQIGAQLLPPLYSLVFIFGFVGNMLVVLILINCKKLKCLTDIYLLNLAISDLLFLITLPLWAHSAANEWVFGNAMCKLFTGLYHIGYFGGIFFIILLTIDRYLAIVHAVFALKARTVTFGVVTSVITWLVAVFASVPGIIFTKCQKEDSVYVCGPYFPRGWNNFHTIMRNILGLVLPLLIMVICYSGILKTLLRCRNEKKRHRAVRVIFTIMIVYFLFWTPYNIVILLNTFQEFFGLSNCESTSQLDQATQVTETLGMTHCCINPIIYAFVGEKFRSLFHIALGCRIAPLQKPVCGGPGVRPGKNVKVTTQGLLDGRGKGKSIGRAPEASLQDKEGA

[2] = target: T2, C-C chemokine receptor type 1 (Homo sapiens) (UniProt P32246); assay: Inhibition of CCR1 at 10 uM
T2 sequence (whole entry): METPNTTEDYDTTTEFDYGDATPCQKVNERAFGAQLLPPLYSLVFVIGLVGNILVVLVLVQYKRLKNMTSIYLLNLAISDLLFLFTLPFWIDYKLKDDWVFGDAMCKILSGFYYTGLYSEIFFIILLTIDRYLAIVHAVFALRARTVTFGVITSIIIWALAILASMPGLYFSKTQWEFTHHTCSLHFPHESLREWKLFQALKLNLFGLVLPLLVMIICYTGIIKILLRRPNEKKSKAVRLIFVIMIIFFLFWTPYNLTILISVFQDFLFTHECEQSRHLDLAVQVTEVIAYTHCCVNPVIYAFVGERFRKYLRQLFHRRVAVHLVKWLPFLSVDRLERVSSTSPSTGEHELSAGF

[3] = target: T1, C-C chemokine receptor type 2; assay: Displacement of [125]MCP1 from CCR2 in human PBMCs at 1 uM; summary of the method: as §1
Target sequence in this assay (P41597 whole entry, looked up): as the sequence (P41597 whole entry, looked up) above

[4] = target: T1, C-C chemokine receptor type 2; assay: Displacement of [125]MCP1 from CCR2 in human PBMCs
Summary of the method: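 Competition binding with 0.3 nM [125I]MCP-1 on human peripheral blood mononuclear cells at 23 °C. IC50 given as mean ± SD (n = 2) or mean ± SEM (n > 2). Single determinations are listed with n = 1.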
Target sequence in this assay (P41597 whole entry): as the sequence (P41597 whole entry, looked up) above

[5] = target: T3, C-C chemokine receptor type 3 (Homo sapiens, UniProt P51677); assay: Displacement of [125I]eotaxin from human CCR3 expressed in CHO cells; type: cell-based
T3 sequence (P51677 whole entry): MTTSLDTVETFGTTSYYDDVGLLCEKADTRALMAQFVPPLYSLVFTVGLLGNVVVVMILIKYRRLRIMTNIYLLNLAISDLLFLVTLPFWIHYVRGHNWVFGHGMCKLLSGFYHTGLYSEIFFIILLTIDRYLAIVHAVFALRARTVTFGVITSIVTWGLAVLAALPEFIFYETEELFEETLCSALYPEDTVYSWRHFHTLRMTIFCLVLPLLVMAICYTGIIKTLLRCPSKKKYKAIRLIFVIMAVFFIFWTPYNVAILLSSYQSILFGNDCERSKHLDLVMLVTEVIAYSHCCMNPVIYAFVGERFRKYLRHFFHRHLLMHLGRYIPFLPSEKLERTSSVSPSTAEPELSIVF
Summary of the method: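 Binding of 0.15 nM [125I]eotaxin to CHO cells expressing human CCR3. Data are a single determination, mean ± SD (n = 2), or mean ± SEM (n indicated). ">" means less than 50% response at the stated concentration.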

[6] = target: T1, C-C chemokine receptor type 2; assay: Antagonist activity at CCR2 in THP1 cells assessed as inhibition of MCP1-induced Ca2+ flux; type: functional, cell-based, THP-1
Target sequence in this assay (P41597 whole entry): as the sequence (P41597 whole entry, looked up) above

[7] = target: C-C chemokine receptor type 5 (Homo sapiens) (UniProt P51681); assay: Inhibition of CCR5 receptor at 10 uM
Chain of C-C chemokine receptor type 5 (Homo sapiens) (P51681 whole entry, looked up): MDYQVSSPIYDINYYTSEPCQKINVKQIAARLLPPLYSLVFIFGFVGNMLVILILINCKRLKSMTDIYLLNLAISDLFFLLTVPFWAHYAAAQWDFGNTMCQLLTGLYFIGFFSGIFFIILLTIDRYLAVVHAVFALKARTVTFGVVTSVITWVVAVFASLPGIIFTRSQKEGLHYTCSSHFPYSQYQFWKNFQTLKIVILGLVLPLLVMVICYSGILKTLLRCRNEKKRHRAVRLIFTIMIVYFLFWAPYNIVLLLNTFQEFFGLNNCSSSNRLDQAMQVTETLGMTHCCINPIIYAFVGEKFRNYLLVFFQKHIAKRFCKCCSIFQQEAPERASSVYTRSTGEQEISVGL

L-type calcium channel = L-type calcium channel (Homo sapiens, UniProt O60840+Q01668+Q13698+Q13936); assay: Inhibition of L-type calcium channel at 10 uM
[8] = target: Sigma non-opioid intracellular receptor 1 (Homo sapiens) (UniProt Q99720); assay: Inhibition of sigma 1 receptor at 10 uM
Chain of Sigma non-opioid intracellular receptor 1 (Homo sapiens) (Q99720 whole entry): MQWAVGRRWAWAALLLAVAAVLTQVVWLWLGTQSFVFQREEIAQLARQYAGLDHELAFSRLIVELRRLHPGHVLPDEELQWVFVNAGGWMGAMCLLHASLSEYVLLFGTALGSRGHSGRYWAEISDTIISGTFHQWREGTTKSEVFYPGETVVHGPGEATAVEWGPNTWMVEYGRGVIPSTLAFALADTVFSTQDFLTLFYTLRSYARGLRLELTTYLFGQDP

[9] = target: Histamine H2 receptor (Homo sapiens) (UniProt P25021); assay: Inhibition of histamine H2 receptor at 10 uM
Chain of Histamine H2 receptor (Homo sapiens) (P25021 whole entry): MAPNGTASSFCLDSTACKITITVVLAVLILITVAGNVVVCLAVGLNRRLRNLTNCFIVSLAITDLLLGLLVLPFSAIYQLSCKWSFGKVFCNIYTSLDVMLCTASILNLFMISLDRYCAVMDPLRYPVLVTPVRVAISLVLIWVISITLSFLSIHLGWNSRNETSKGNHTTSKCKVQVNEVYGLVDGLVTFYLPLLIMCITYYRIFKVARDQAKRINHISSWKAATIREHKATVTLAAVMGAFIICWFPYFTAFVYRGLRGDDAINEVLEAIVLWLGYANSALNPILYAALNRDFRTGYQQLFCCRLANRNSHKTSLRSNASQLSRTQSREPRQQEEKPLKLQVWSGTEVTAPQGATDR

Homo sapiens = species: Homo sapiens; assay: Inhibition of sodium channel at 10 uM
[10] = target: Mu-type opioid receptor (Homo sapiens) (UniProt P35372); assay: Inhibition of opiate mu receptor at 10 uM
Chain of Mu-type opioid receptor (Homo sapiens) (P35372 whole entry): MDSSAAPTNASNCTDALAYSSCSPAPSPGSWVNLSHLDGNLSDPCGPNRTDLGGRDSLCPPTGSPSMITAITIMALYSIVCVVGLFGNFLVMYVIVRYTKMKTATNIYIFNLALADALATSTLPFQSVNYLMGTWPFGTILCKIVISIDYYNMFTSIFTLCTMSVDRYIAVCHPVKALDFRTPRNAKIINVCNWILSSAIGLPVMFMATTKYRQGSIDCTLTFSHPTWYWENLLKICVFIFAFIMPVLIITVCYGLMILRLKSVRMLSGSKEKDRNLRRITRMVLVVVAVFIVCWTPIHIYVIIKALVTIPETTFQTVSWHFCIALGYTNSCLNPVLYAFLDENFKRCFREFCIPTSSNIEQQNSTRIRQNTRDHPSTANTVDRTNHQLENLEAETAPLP

| inhibition [2] | IC50 [4] | Compound | other results |
| --- | --- | --- | --- |
| < 30% |  | CC(C)(C)NC(=O)[C@H](CNCc1ccc(-c2ccccc2)cc1)NC(=O)CNC(=O)c1cccc(C(F)(F)F)c1 | Activity [3]: 30% |
| < 30% |  | COc1ccc(CNC[C@H](NC(=O)CNC(=O)c2cccc(C(F)(F)F)c2)C(=O)NC(C)(C)C)c(OC)c1 | Activity [3]: 37% |
| < 30% | 0.023 µM | Cc1ccc(CNC[C@H](NC(=O)CNC(=O)c2cc(N)cc(C(F)(F)F)c2)C(=O)NC(C)(C)C)c(C)c1 | IC50 [5]: > 10 µM; IC50 [6]: 0.052 µM |
| < 30% |  | COC(=O)c1ccc(CNC[C@H](NC(=O)CNC(=O)c2cccc(C(F)(F)F)c2)C(=O)NC(C)(C)C)cc1 | Activity [3]: 20% |
| < 30% |  | Cc1ccc(CNC[C@@H](NC(=O)CNC(=O)c2cccc(C(F)(F)F)c2)C(=O)O)c(C)c1 | Activity [1]: 31% |
| < 30% | 0.011 µM | Cc1ccc(CNC[C@H](NC(=O)CNC(=O)c2cc(C(F)(F)F)ccc2N)C(=O)NC(C)(C)C)c(C)c1 | inhibition [7]: > 70%; inhibition at 10 µM (L-type calcium channel): > 70%; inhibition [8]: > 70%; inhibition [9]: > 70%; IC50 [5]: 0.75 µM; IC50 [6]: 0.008 µM; inhibition (Homo sapiens): > 70%; inhibition [10]: > 70% |
| < 30% |  | Cc1ccc(CN(C)C[C@H](NC(=O)CNC(=O)c2cccc(C(F)(F)F)c2)C(=O)NC(C)(C)C)c(C)c1 | Activity [3]: 12% |
| < 30% | 0.12 µM | Cc1ccc(CNC[C@H](NC(=O)CNC(=O)c2cccc(C(F)(F)F)c2)C(=O)NC(C)(C)C)cc1N |  |
| < 30% | 0.065 µM | Cc1ccc(CNC[C@H](NC(=O)CNC(=O)c2cccc(C(F)(F)C(F)(F)F)c2)C(=O)NC(C)(C)C)c(C)c1 |  |
| < 30% | 0.67 µM | Cc1ccc(CNC[C@H](NC(=O)CNC(=O)c2cccc(C(F)(F)F)c2)C(=O)NC(C)(C)C)cc1[N+](=O)[O-] |  |
| < 30% |  | Cc1ccc(CNC[C@H](NC(=O)CNC(=O)c2cccc(C(F)(F)F)c2)C(=O)NC(C)(C)C)cc1F | Activity [3]: 27% |
| < 30% | 0.11 µM | CCNC(=O)[C@H](CNCc1ccc(C)cc1C)NC(=O)CNC(=O)c1cccc(C(F)(F)F)c1 |  |
| < 30% | 0.048 µM | Cc1ccc(CNC[C@H](NC(=O)CNC(=O)c2cccc(C(F)(F)F)c2)C(=O)NC(C)(C)C)c(C)c1 | IC50 [5]: > 10 µM; IC50 [6]: 0.052 µM |

Continued, molecule first:

| Compound | inhibition [2] | IC50 [4] | other results |
| --- | --- | --- | --- |
| Cc1ccc(CNC[C@@H](NC(=O)CNC(=O)c2cccc(C(F)(F)F)c2)C(C)C)c(C)c1 | < 30% |  | Activity [1]: 20% |
| Cc1ccc(CNC[C@H](NC(=O)[C@H](C)NC(=O)c2cccc(C(F)(F)F)c2)C(N)=O)c(C)c1 | < 30% |  | Activity [1]: 9% |
| Cc1ccc(CNC[C@H](NC(=O)[C@@H](C)NC(=O)c2cccc(C(F)(F)F)c2)C(N)=O)c(C)c1 | < 30% |  | Activity [1]: 40% |
| Cc1ccc(CNC[C@H](NC(=O)CNC(=O)c2cc(NC(=O)C3CCCCC3)cc(C(F)(F)F)c2)C(=O)NC(C)(C)C)c(C)c1 | < 30% |  | Activity [3]: 25% |
| Cc1ccc(CNC[C@H](NC(=O)CNC(=O)c2cc(C(F)(F)F)ccc2NC(=O)NC(C)C)C(=O)NC(C)(C)C)c(C)c1 | < 30% | 0.015 µM | IC50 [5]: 10 µM; IC50 [6]: 0.058 µM |
| CCNC(=O)[C@H](CNCc1ccc(C)cc1C)NC(=O)CCC(=O)c1cccc(C(F)(F)F)c1 | < 30% |  | Activity [1]: 7% |
| Cc1ccc(CNC[C@H](C)NC(=O)CNC(=O)c2cccc(C(F)(F)F)c2)c(C)c1 | < 30% |  | Activity [1]: 35% |
| Cc1ccc(CNC[C@H](NC(=O)CNC(=O)c2cccc(C(F)(F)F)c2)C(N)=O)c(C)c1 | < 30% | 0.066 µM | IC50 [5]: > 10 µM; IC50 [6]: 0.069 µM |
| CCNc1cc(C(=O)NCC(=O)N[C@@H](CNCc2ccc(C)cc2C)C(=O)NC(C)(C)C)cc(C(F)(F)F)c1 | < 30% | 0.019 µM | IC50 [5]: > 10 µM; IC50 [6]: 0.058 µM |
| CCNc1ccc(C(F)(F)F)cc1C(=O)NCC(=O)N[C@@H](CNCc1ccc(C)cc1C)C(=O)NC(C)(C)C | < 30% | 0.013 µM | IC50 [5]: > 10 µM; IC50 [6]: 0.084 µM |
| CCNC(=O)[C@@H](NC(=O)CNC(=O)c1cccc(C(F)(F)F)c1)[C@H](C)NCc1ccc(C)cc1C | < 30% |  | Activity [1]: 2% |
| Cc1ccc(CNC[C@H](NC(=O)CNC(=O)c2cc(C(F)(F)F)ccc2NCc2ccccc2)C(=O)NC(C)(C)C)c(C)c1 | < 30% | 0.019 µM | IC50 [5]: > 10 µM; IC50 [6]: 0.057 µM |
| Cc1ccc(CN2CC[C@@H](NC(=O)CNC(=O)c3cccc(C(F)(F)F)c3)C2)c(C)c1 | < 30% | 0.017 µM |  |
| Cc1ccc(CNC[C@H](NC(=O)CNC(=O)c2cccc(C(F)(F)F)c2)C(=O)NC2(C)CC2)c(C)c1 | < 30% | 0.1 µM |  |
